Reference: ChEMBL document CHEMBL1136239, “Bicyclo[2.2.1]heptanes as novel triple re-uptake inhibitors for the treatment of depression” (Bioorg Med Chem Lett, 2003)
pIC50, pKi: −log10 of the molar value.

Tests used:
[1] = target: T1, Sodium-dependent dopamine transporter (Homo sapiens, UniProt Q01959); test: Displacement of [3H]WIN-35428 from Dopamine transporter
Summary of the method: (§1)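 Radioligand binding: inhibitory binding constants measured against a known radiolabelled re-uptake inhibitor. Ligands were [3H]citalopram for SERT, [3H]WIN35,428 for DAT and [3H]nisoxetine for NET. Values are means of three experiments; minimum significant ratio < 3.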

[2] = target: T1, Sodium-dependent dopamine transporter; test: In vitro inhibition of DA re-uptake into synaptosome; format: functional, tissue-based, Brain
[3] = target: T2, Sodium-dependent serotonin transporter (Homo sapiens, UniProt P31645); test: Displacement of [3H]-citalopram from Serotonin transporter; summary of the method: as §1
[4] = target: T2, Sodium-dependent serotonin transporter; test: In vitro ability of compound to inhibit 5-HT re-uptake of radiolabeled [3H]-tritium transmitter into synaptosome; format: tissue-based, Brain
[5] = target: T3, Sodium-dependent noradrenaline transporter (Homo sapiens, UniProt P23975); test: In vitro inhibition of [3H]NE re-uptake into synaptosome; format: functional, tissue-based, Brain
[6] = target: T3, Sodium-dependent noradrenaline transporter; test: Compound was tested for its ability to displace […] from norepinephrine transporter
[7] = target: T3, Sodium-dependent noradrenaline transporter; test: Displacement of [3H]-Nisoxetine from norepinephrine transporter
[8] = target: Sodium-dependent noradrenaline transporter (Mus musculus) (UniProt O55192); test: In vivo potentiation of compound towards norepinephrine transporter after po administration was determined in mouse using mouse apomorphine hypothermia; format: functional, organism-based
Summary of the method: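 Apomorphine (APO) test after oral administration. The result is expressed as the minimum effective dose (EDmin), mg/kg po.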

[9] = target: Sodium-dependent serotonin transporter (Mus musculus) (UniProt Q60857); test: In vivo potentiation of compound towards Serotonin transporter after po administration; format: functional, organism-based
Summary of the method: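 Oral dosing, read-out from the 5-HTP test. The value is the minimum effective dose (EDmin) in mg/kg po.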

[10] = target: Sodium-dependent dopamine transporter (Mus musculus) (UniProt Q61327); test: In vivo potentiation of compound towards Dopamine transporter after po administration was determined in mouse using mouse locomotor activity […]; format: functional, organism-based
Summary of the method: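 Given by mouth and assessed in the MLA (locomotor activity) test. Reported as the minimum effective dose (EDmin), mg/kg po.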

Chain of Sodium-dependent serotonin transporter (Mus musculus) (Q60857 whole entry): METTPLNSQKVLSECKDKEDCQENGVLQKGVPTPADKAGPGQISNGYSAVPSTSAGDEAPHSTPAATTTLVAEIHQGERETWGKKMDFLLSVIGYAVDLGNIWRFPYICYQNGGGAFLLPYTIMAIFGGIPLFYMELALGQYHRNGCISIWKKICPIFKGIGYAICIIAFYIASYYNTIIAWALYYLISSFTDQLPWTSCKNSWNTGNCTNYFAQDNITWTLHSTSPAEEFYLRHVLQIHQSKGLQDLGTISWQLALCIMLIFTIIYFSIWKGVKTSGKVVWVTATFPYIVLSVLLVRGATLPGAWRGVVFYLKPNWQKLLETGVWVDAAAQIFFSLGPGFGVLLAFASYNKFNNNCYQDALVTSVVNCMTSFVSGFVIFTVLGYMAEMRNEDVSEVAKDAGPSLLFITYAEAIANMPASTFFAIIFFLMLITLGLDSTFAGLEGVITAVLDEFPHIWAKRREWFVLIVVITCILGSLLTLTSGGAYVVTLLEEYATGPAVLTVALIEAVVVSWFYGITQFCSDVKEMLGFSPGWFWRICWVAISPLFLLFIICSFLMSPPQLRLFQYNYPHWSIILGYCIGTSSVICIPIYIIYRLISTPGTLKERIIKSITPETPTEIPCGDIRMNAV
T1 sequence (Q01959 whole entry): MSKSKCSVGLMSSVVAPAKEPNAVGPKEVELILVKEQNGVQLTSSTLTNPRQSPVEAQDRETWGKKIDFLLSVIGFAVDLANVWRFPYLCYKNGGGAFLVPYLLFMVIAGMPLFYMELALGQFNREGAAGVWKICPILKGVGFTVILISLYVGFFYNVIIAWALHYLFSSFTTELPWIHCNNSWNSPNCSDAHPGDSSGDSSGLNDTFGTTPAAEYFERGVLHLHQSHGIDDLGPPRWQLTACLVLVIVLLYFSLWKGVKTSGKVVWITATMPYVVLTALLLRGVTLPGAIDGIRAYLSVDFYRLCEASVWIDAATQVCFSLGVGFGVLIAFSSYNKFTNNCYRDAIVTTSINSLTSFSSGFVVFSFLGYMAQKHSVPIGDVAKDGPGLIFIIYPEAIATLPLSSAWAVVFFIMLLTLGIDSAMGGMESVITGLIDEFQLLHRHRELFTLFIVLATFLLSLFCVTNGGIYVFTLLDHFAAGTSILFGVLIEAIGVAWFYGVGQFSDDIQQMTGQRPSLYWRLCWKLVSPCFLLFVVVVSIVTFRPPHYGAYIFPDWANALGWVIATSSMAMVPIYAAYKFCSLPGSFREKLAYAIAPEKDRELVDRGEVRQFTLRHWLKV
T3 sequence (P23975 whole entry): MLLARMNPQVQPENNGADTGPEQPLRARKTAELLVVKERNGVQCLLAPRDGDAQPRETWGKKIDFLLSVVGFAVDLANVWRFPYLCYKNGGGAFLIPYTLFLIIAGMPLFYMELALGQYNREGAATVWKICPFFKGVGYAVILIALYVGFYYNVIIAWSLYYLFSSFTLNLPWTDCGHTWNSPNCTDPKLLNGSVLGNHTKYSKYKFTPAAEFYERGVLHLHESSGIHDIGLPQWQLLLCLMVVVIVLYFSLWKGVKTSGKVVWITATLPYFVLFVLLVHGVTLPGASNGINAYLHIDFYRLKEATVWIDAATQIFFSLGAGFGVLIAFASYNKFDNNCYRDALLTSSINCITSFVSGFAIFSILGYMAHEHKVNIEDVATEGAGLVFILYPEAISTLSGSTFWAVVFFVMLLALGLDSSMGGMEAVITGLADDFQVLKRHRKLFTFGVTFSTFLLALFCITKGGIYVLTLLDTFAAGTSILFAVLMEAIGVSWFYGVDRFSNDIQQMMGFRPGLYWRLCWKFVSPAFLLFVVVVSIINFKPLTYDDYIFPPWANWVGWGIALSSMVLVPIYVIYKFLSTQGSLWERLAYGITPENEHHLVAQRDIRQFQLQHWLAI
T2 sequence (P31645 whole entry): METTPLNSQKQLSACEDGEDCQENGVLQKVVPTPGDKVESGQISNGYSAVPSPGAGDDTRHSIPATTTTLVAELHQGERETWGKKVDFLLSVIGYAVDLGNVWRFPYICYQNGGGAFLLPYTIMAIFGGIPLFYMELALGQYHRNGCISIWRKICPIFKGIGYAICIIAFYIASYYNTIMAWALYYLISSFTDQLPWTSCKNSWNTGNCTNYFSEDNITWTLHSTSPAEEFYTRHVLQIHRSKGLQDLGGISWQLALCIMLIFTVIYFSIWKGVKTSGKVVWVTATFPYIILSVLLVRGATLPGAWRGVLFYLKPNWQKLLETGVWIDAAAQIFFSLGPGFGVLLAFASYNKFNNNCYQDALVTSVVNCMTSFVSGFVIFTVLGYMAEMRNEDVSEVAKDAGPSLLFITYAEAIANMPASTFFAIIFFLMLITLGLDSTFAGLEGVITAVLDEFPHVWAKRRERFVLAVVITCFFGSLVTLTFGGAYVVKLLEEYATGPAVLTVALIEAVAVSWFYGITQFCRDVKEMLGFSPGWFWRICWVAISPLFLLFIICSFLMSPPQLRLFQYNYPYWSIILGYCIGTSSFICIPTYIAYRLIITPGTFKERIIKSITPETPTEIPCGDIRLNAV
Chain of Sodium-dependent noradrenaline transporter (Mus musculus) (O55192 whole entry): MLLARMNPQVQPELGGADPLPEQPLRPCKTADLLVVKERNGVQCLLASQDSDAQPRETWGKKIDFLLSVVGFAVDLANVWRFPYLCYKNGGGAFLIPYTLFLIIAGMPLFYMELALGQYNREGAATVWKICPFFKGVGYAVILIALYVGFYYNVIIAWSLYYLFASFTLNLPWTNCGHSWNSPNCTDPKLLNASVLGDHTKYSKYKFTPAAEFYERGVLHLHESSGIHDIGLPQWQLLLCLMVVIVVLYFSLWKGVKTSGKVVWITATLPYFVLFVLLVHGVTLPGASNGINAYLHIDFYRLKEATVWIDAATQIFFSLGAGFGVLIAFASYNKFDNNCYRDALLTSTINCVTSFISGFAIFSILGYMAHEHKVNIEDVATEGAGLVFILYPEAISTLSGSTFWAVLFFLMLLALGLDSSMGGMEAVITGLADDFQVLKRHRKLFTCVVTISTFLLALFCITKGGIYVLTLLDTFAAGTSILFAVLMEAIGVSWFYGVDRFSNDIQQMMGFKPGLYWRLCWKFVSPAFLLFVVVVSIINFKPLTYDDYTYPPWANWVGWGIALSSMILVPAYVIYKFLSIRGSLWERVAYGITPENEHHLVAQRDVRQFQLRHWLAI
Chain of Sodium-dependent dopamine transporter (Mus musculus) (Q61327 whole entry): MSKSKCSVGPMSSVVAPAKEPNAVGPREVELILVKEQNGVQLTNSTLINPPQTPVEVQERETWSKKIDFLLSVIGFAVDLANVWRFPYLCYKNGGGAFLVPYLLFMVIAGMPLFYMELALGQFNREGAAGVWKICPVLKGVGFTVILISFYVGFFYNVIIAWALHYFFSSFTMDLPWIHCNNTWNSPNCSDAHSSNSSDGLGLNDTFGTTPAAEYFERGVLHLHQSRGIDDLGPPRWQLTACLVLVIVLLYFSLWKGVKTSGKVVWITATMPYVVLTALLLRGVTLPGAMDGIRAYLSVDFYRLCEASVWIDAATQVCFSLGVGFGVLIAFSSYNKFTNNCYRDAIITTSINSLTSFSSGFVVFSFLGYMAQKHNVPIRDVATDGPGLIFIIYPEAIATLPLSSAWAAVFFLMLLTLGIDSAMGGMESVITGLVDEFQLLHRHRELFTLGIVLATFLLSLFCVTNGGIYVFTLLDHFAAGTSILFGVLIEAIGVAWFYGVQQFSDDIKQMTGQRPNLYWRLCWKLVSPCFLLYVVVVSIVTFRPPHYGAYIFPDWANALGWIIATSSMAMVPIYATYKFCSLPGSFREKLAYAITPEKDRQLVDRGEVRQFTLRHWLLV

Row | Compound | pKi [1] | pIC50 [2] | pKi [3] | pIC50 [4] | pIC50 [5] | pKi [6] | pKi [7] | EDmin [8] [mg/kg] | EDmin [9] [mg/kg] | EDmin [10] [mg/kg]
1 | CN(C)CC1C2CCC(C2)C1c1cccc2ccccc12 (stereo unspecified) | 6.37 | 5.82 | 7.28 | 7.03 |  |  |  |  |  | 
2 | CN(C)C[C@@H]1C2CCC(CC2)[C@@H]1c1ccc(Cl)c(Cl)c1 | 8.14 | 7.55 | 7.24 | 6.57 | 7.66 | 7.36 |  |  |  | 
3 | CNC[C@H]1C2CCC(C2)[C@@H]1c1ccc2ccccc2c1 (stereo partly specified) | 7.39 | 7.07 | 8.44 | 8.05 |  |  |  |  |  | 
4 | CN(C)C[C@H]1C2CCC(C2)[C@@H]1c1ccc2cc(F)ccc2c1 (stereo partly specified) | 7.30 |  | 8.59 |  |  |  | 6.41 |  |  | 
5 | CN(C)CC1C2CCC(C2)C1c1ccc2ccccc2c1 (stereo unspecified) | 7.74 | 7.02 | 8.55 | 8.00 |  |  |  |  |  | 
6 | COc1ccc2cc([C@H]3C4CCC(C4)[C@@H]3CN(C)C)ccc2c1 (stereo partly specified) | 7.19 |  | 7.60 |  |  |  | 7.17 |  |  | 
7 | CNCC1C2CCC(C2)C1c1ccc2ccccc2c1 (stereo unspecified) | 7.60 | 7.06 | 8.31 | 7.30 |  |  |  | 20 | 20 | 25
8 | CNC[C@H]1C2CCC(C2)[C@@H]1c1ccc2cc(OC)ccc2c1 (stereo partly specified) | 7.22 |  | 7.92 |  |  |  | 6.92 |  |  | 
9 | CN(C)C[C@H]1C2CCC(CC2)[C@@H]1c1cccc(Cl)c1 | 7.19 | 6.78 | 7.60 | 6.52 |  |  |  |  |  | 
10 | CN(C)C[C@H]1C2CCC(C2)[C@@H]1c1ccc2cc(O)ccc2c1 (stereo partly specified) | 8.22 |  | 7.33 |  |  |  | 7.30 |  |  | 
11 | CNC[C@H]1C2CCC(C2)[C@@H]1c1ccc2cc(F)ccc2c1 (stereo partly specified) | 7.14 |  | 8.36 |  |  |  | 6.50 |  |  | 
12 | CN(C)C[C@H]1C2CCC(C2)[C@@H]1c1ccc2ccccc2c1 (stereo partly specified) | 7.60 | 7.12 | 8.64 | 8.05 |  |  |  | 25 | 5 | 40
13 | CN(C)C[C@@H]1C2CCC(C2)[C@H]1c1ccc2ccccc2c1 (stereo partly specified) | 7.42 | 7.03 | 8.24 | 7.70 |  |  |  |  | > 20 | 
